≈ marks a conversion by molar mass, not a printed value. Calls of active or inactive are those of the source. No cut-off for these calls is given here.
Key:
[1] = test system: Mycobacterium tuberculosis; assay: Antibacterial activity against actively replicative Mycobacterium tuberculosis H37Rv measured after 7 days by MABA assay; assay type: functional; conditions: 168 h
Procedure, shortened: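 Serial two-fold dilutions in 7H9-S were tested against replicating M. tuberculosis H37Rv (ATCC 27294) at 37 °C for 7 days. Alamar blue was then added and plates were incubated overnight. MIC was the lowest concentration that prevented the blue-to-pink colour change.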

[2] = Cytotoxicity against mouse RAW264.7 cells assessed as reduction in cell viability at 25 uM measured after 48 hrs by MTT assay; assay type: cell-based; conditions: read-out: INH
Procedure, shortened: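 RAW 264.7 cells were grown in RPMI with 10% FBS and penicillin/streptomycin, seeded at about 5000 cells/well on poly-L-lysine, and held 24 h at 37 °C in 5% CO2. Compound exposure lasted 48 h. MTT (0.5 mg/ml) was added for 3 h and formazan was read at 595 nm.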

[3] = Inhibition of Mycobacterium tuberculosis L-AlaDH assessed as NADH production by spectrophotometric method
Procedure, shortened: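 Oxidative deamination of L-alanine to pyruvate was followed by NADH absorbance at 340 nm at 37 °C. Background was read from reaction mix without enzyme. Compounds were tested across a 25 to 0.5 range to derive IC50.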

[4] = test system: Mycobacterium tuberculosis; assay: Antibacterial activity against nutrient-starved dormant Mycobacterium tuberculosis H37Rv assessed in log reduction in bacterial count at 10 ug/ml measured after 7 days by MPN assay relative to control; assay type: functional
Procedure, shortened: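 H37Rv was grown in 7H9/OADC, washed, and starved in PBS in sealed bottles at 37 °C for 6 weeks. The starved culture was treated for 7 days at 37 °C, then diluted 10-fold to 10^-6 in 7H9/OADC and plated in triplicate. After 28 days at 37 °C, wells with growth were scored and MPN was calculated (n = 3).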

| Compound | MIC [1] [µM] | cytotoxicity at 48 h, 25 µM [2] [%] | IC50 [3] [µM] | Activity [4] | Log reduction in bacterial count [4] |
| --- | --- | --- | --- | --- | --- |
| O=C(NN1C(C(=O)Nc2ccc(Cl)cc2)CC1C(=O)Nc1ccc(Cl)cc1)c1ccncc1 (centres undefined) | 51.6 (≈ 25 µg/mL) | 32.9 | 5.56 |  |  |
| O=C(NN1C(C(=O)Nc2nc3ccccc3s2)CC1C(=O)Nc1nc2ccccc2s1)c1ccccc1 (centres undefined) | 5.93 (≈ 3.13 µg/mL) | 12.3 | > 25 | inactive |  |
| O=C(NN1C(C(=O)Nc2nc3ccccc3s2)CC1C(=O)Nc1nc2ccccc2s1)c1ccncc1 (centres undefined) | 11.8 (≈ 6.25 µg/mL) | 34.7 | 3.83 |  | 2 |
| O=C(NN1C(C(=O)NCc2ccccc2)CC1C(=O)NCc1ccccc1)c1ccncc1 (centres undefined) | 28.2 (≈ 12.5 µg/mL) | 49.3 | 10.2 |  |  |
| COc1ccc(NC(=O)C2CC(C(=O)Nc3ccc(OC)cc3OC)N2NC(=O)c2ccncc2)c(OC)c1 (centres undefined) | 46.7 (≈ 25 µg/mL) | 48.9 | 11.7 |  |  |
| COc1c(N2C[C@@H]3CCCN[C@@H]3C2)c(F)cc2c(=O)c(C(=O)O)cn(C3CC3)c12 [MOXIFLOXACIN] | 1.24 (≈ 0.498 µg/mL) |  |  |  | 2.8 |
| NNC(=O)c1ccncc1 [ISONIAZID] | 0.72 (≈ 0.0987 µg/mL) |  |  |  | 1.5 |
| O=C(NN1C(C(=O)Nc2ccccn2)CC1C(=O)Nc1ccccn1)c1ccncc1 (centres undefined) | 3.74 (≈ 1.56 µg/mL) | 7.68 | 9.47 |  |  |
| Cc1cccc(/C=N/NC2=Nc3[nH]c4ccc(C)cc4c3NN2)c1 |  |  | 18.2 |  |  |
| Cc1ccc2[nH]c(/C(C#N)=C/c3ccc(-c4cc(C(=O)O)cc(C(=O)O)c4)o3)nc2c1 |  |  | 15.6 |  |  |
| COc1ccc(Nc2nc(Nc3ccc4c(=O)[nH][nH]c(=O)c4c3)c3cccnc3n2)cc1 |  |  | 23.3 |  |  |
| CC[C@@H](CO)NCCN[C@@H](CC)CO [ETHAMBUTOL] | 7.64 (≈ 1.56 µg/mL) |  |  |  |  |
| O=C(NN1C(C(=O)Nc2ccccc2)CC1C(=O)Nc1ccccc1)c1ccncc1 (centres undefined) | 15.1 (≈ 6.26 µg/mL) | 19.8 | 9.22 |  | 1.6 |
| O=C(NN1C(C(=O)Nc2ccc(Br)cc2)CC1C(=O)Nc1ccc(Br)cc1)c1ccncc1 (centres undefined) | 2.72 (≈ 1.56 µg/mL) | 19.7 | > 25 | inactive |  |
| COc1ccc(C(=O)Nc2ccccc2)cc1Nc1nc(Nc2ccccn2)nc2ncccc12 |  |  | 22.1 |  |  |
| O=C(NN1C(C(=O)NCCc2ccccc2)CC1C(=O)NCCc1ccccc1)c1ccncc1 (centres undefined) | 26.5 (≈ 12.5 µg/mL) | 42.3 | 4.75 |  |  |
| CO[C@H]1/C=C/O[C@@]2(C)Oc3c(C)c(O)c4c(O)c(c(/C=N/N5CCN(C)CC5)c(O)c4c3C2=O)NC(=O)/C(C)=C\C=C\[C@H](C)[C@H](O)[C@@H](C)[C@@H](O)[C@@H](C)[C@H](OC(C)=O)[C@@H]1C [RIFAMPIN] | 0.15 (≈ 0.123 µg/mL) |  |  |  | 2.2 |
| Cc1ccc(NC(=O)C2CC(C(=O)Nc3ccc(C)cc3C)N2NC(=O)c2ccncc2)c(C)c1 (centres undefined) | 13.3 (≈ 6.26 µg/mL) | 19.3 | 4.38 |  |  |
| Cc1cccc(NC(=O)C2CC(C(=O)Nc3cccc(C)n3)N2NC(=O)c2ccncc2)n1 (centres undefined) | 3.51 (≈ 1.56 µg/mL) | 3.89 | 14.6 |  |  |
| O=C(NN1C(C(=O)Nc2ccc(Cl)c(Cl)c2)CC1C(=O)Nc1ccc(Cl)c(Cl)c1)c1ccncc1 (centres undefined) | 1.41 (≈ 0.78 µg/mL) | 49.5 | 13.7 |  |  |
| Cc1cccc(C)c1NC(=O)C1CC(C(=O)Nc2c(C)cccc2C)N1NC(=O)c1ccncc1 (centres undefined) | 3.31 (≈ 1.56 µg/mL) | 26.6 | 9.69 |  |  |

— ChEMBL document CHEMBL3826950, “Design and development of new class of Mycobacterium tuberculosisl-alanine dehydrogenase inhibitors” (Bioorg Med Chem, 2016)
